Experimental data from ChEMBL document CHEMBL1128569, “N-acyl-2-substituted-1,3-thiazolidines, a new class of non-narcotic antitussive agents: studies leading to the discovery of ethyl 2-[(2-methoxyphenoxy)methyl]-beta-oxothiazolidine-3-propanoate” (J Med Chem, 1995).

Assays:
Cavia porcellus [1] = assay: Antitussive activity by inhibition of irritant citric acid aerosol-induced coughing in guinea pig upon oral administration.; format: functional
Outline: (§1)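 Male guinea pigs (350-400 g) exposed in a box to 7.5% citric acid aerosol for 5 min, and coughs counted as the basal value. Next day, after overnight fasting, animals (6-8/dose) were gavaged with compound in water or 0.5% methyl cellulose (2 mL/kg) 1 h before re-exposure. Activity is the reduction in coughs versus the basal count. ED50 is the dose giving 50% reduction (Cochran and Snedecor).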

[2] = Acute toxicity was determined in mice upon peroral administration; format: organism-based; conditions: mouse, in vivo, po
Outline: (§2)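 Swiss mice of both sexes, groups of six, dosed by gavage at several doses up to 1000 mg/kg. Compound dissolved in water or suspended in 0.5% carboxymethyl cellulose, 10 mL/kg. Deaths recorded over 1-7 days. LD50 obtained by logit transformation.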

[3] = Lethality in mice following p.o. administration.; format: ADME, organism-based; conditions: mouse, in vivo, po; outline: as §2
Cavia porcellus [4] = assay: Antitussive activity was evaluated by inhibition of irritant aerosol-induced coughing by (po) administration of 30 mg/kg in guinea pig; format: functional; outline: as §1
Cavia porcellus [5] = assay: Inhibition of irritant electrically-induced coughing in guinea pig trachea following p.o. administration.; format: functional; conditions: po
Outline: (§3)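 Guinea pigs under ketamine (10 mg/kg im) and xylazine (3 mg/kg im) anaesthesia, with an electrode wrapped around the trachea about 1.5 cm above the bifurcation and an indifferent electrode on the dorsal skin. Coughs during stimulation counted as the basal value. Groups of 6-8/dose were gavaged with compound in water or 0.5% methyl cellulose (2 mL/kg). Activity is the cough reduction versus basal. ED50 is the dose giving 50% reduction.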

Cavia porcellus [6] = assay: Antitussive activity was evaluated by inhibition of irritant citric acid aerosol-induced coughing in guinea pig upon oral administration at 30 mg/kg dose; format: functional; outline: as §1
Cavia porcellus [7] = assay: Antitussive activity was evaluated by inhibition of irritant electrically-induced coughing in guinea pig trachea upon oral administration at 30 mg/kg; format: functional; outline: as §3
Cavia porcellus [8] = assay: Antitussive activity was evaluated by inhibition of irritant electrically-induced coughing by (po) administration in guinea pig; format: functional; outline: as §3
Cavia porcellus [9] = assay: Antitussive activity was evaluated by inhibition of irritant aerosol-induced coughing by (po) administration in guinea pig; format: functional; outline: as §1

Structure (SMILES)	ED50 (Cavia porcellus [1])	LD50 [2]	also measured
COc1ccccc1OCC1SCCN1C(=O)CC(=O)NCc1cccnc1.O=C(O)/C=C/C(=O)O (centres undefined)	57 mg/kg	677 mg/kg	
CCOC(=O)CC(=O)N1CCSC1COc1ccccc1O (centres undefined)	20 mg/kg	> 1000 mg/kg	
COc1ccccc1OCC1SCCN1C(=O)CSC(=O)c1cccnc1 (centres undefined)			LD50 [3]: > 1000 mg/kg; inhibition in vivo at 30 mg/kg (Cavia porcellus [4]): < 20%
O=C(O)[C@@H]1CSC(CCc2ccccc2O)N1 (some centres undefined)		> 1000 mg/kg	ED50 (Cavia porcellus [5]): 45 mg/kg; inhibition in vivo at 30 mg/kg (Cavia porcellus [6]): < 20%
COc1ccccc1OCC1SCCN1C(=O)CS (centres undefined)			inhibition in vivo at 30 mg/kg (Cavia porcellus [6]): < 20%
CC(=O)SCC(=O)Oc1ccccc1OCC1SCCN1C(=O)CSC(C)=O (centres undefined)			LD50 [3]: > 1000 mg/kg; inhibition in vivo at 30 mg/kg (Cavia porcellus [4]): < 20%
COc1ccccc1OCC1SCCN1C(=O)COC(C)=O (centres undefined)		> 1000 mg/kg	ED50 (Cavia porcellus [5]): 25 mg/kg
CCOC(=O)CC(=O)N1CCS(=O)(=O)C1COc1ccccc1OC (centres undefined)	28 mg/kg	> 1000 mg/kg	inhibition in vivo at 30 mg/kg (Cavia porcellus [7]): < 20%
Oc1ccccc1OCC1NCCS1 (centres undefined)		> 1000 mg/kg	
CCOCCOCC(=O)N1CCSC1COc1ccccc1OC (centres undefined)		916 mg/kg	inhibition in vivo at 30 mg/kg (Cavia porcellus [6]): < 20%
COc1ccccc1OCC1SCCN1C(=O)CSC(=O)c1cc(OC)c(OC)c(OC)c1 (centres undefined)			LD50 [3]: > 1000 mg/kg; inhibition in vivo at 30 mg/kg (Cavia porcellus [4]): < 20%
CCOC(=O)[C@@H]1CSC(COc2ccccc2OC)N1 (some centres undefined)		757 mg/kg	inhibition in vivo at 30 mg/kg (Cavia porcellus [6]): < 20%
COc1ccccc1OCC1SCCN1C(=O)CC(=O)N1CCN(C)CC1 (centres undefined)	27 mg/kg	880 mg/kg	
COC(=O)c1ccc(OCC2SCCN2C(=O)Cn2ccnc2)cc1 (centres undefined)	62 mg/kg	> 1000 mg/kg	
O=C(Cn1ccnc1)N1CCSC1COc1ccccc1O (centres undefined)			ED50 (Cavia porcellus [5]): 27 mg/kg
COc1ccccc1SCC1SCCN1C(=O)Cn1ccnc1 (centres undefined)		958 mg/kg	inhibition in vivo at 30 mg/kg (Cavia porcellus [6]): < 20%
COc1ccc(OCC2SCCN2C(=O)Cn2ccnc2)cc1 (centres undefined)	48 mg/kg	> 1000 mg/kg	
COc1ccccc1OCC1SCCN1C(=O)C[S+](C)[O-] (centres undefined)	25 mg/kg	> 1000 mg/kg	ED50 (Cavia porcellus [5]): 10 mg/kg
COc1ccccc1OCC1SCCN1C(=O)CSC(=O)CN1CCN(C)CC1 (centres undefined)			LD50 [3]: > 1000 mg/kg; inhibition in vivo at 30 mg/kg (Cavia porcellus [4]): < 20%
COc1ccc(OCC2SCCN2C(=O)CSC(C)=O)cc1 (centres undefined)			ED50 (Cavia porcellus [8]): 19 mg/kg; LD50 [3]: > 1000 mg/kg
CC(=O)SCC(=O)N1CCSC1CCc1ccccc1O (centres undefined)			ED50 (Cavia porcellus [9]): 61 mg/kg; LD50 [3]: > 1000 mg/kg
CSCC(=O)N1CCSC1COc1ccccc1O (centres undefined)		> 1000 mg/kg	ED50 (Cavia porcellus [5]): 28 mg/kg
COc1ccccc1OCC1SCCN1C(=O)CC(=O)NCc1ccccn1 (centres undefined)	26 mg/kg		ED50 (Cavia porcellus [5]): 64 mg/kg

Structure (SMILES)	ED50 (Cavia porcellus [1])	LD50 [2]	also measured
COc1ccccc1OCC1SCCN1C(=O)CSC (centres undefined)			ED50 (Cavia porcellus [5]): 21 mg/kg
CC(=O)SCC(=O)N1CCSC1COc1ccccc1O (centres undefined)			ED50 (Cavia porcellus [9]): 60 mg/kg; LD50 [3]: > 1000 mg/kg
C=CC(=O)N1CCSC1COc1ccccc1OC (centres undefined)	74 mg/kg	718 mg/kg	
CCN(CC)CCNC(=O)CC(=O)N1CCSC1COc1ccccc1OC (centres undefined)	56 mg/kg	250 mg/kg	inhibition in vivo at 30 mg/kg (Cavia porcellus [7]): < 20%
CCOC(=O)CCC(=O)N1CCSC1COc1ccccc1OC (centres undefined)	24 mg/kg	> 1000 mg/kg	
CNC(=O)CC(=O)N1CCSC1COc1ccccc1OC (centres undefined)	21 mg/kg	> 1000 mg/kg	ED50 (Cavia porcellus [5]): 22 mg/kg
COc1ccccc1OCC1SCCN1C(=O)CC(=O)N1CCN(C(c2ccccc2)c2ccccc2)CC1 (centres undefined)	66 mg/kg	> 1000 mg/kg	ED50 (Cavia porcellus [5]): 44 mg/kg
CCC(=O)SCC(=O)N1CCSC1COc1ccccc1OC (centres undefined)			inhibition in vivo at 30 mg/kg (Cavia porcellus [4]): < 20%
COc1ccccc1OCC1N(C(=O)CSC(C)=O)CC[S+]1[O-] (centres undefined)			LD50 [3]: 620 mg/kg; inhibition in vivo at 30 mg/kg (Cavia porcellus [4]): < 20%
COc1ccccc1OCC1SCCN1C(=O)CC(=O)N1CCN(C(c2ccc(F)cc2)c2ccc(F)cc2)CC1 (centres undefined)	26 mg/kg	> 1000 mg/kg	ED50 (Cavia porcellus [5]): 32 mg/kg
COc1ccccc1OCC1SCCN1C(=O)CC(=O)O (centres undefined)	20 mg/kg	> 1000 mg/kg	inhibition in vivo at 30 mg/kg (Cavia porcellus [7]): < 20%
O=C(O)CC(=O)N1CCSC1COc1ccccc1O (centres undefined)	25 mg/kg	1000 mg/kg	
CCOC(=O)C(=O)N1CCSC1COc1ccccc1OC (centres undefined)		> 1000 mg/kg	inhibition in vivo at 30 mg/kg (Cavia porcellus [6]): < 20%
COc1ccccc1OCC1NCCS1 (centres undefined)		> 1000 mg/kg	
CC(=O)SCC(=O)Oc1ccccc1CCC1SCCN1C(=O)CSC(C)=O (centres undefined)			LD50 [3]: > 1000 mg/kg; inhibition in vivo at 30 mg/kg (Cavia porcellus [4]): < 20%
CCOC(=O)CC(=O)N1CC[S+]([O-])C1COc1ccccc1OC (centres undefined)	27 mg/kg	> 1000 mg/kg	ED50 (Cavia porcellus [5]): 28 mg/kg
COc1ccccc1OCC1SCCN1C(=O)CNC(C)=O (centres undefined)	40 mg/kg	> 1000 mg/kg	
COc1ccccc1OCC1SCCN1C(=O)/C=C/c1ccc(O)c(O)c1 (centres undefined)			LD50 [3]: > 1000 mg/kg; inhibition in vivo at 30 mg/kg (Cavia porcellus [4]): < 20%
COc1ccccc1OCC1SCCN1C(=O)C(C)SC(C)=O (centres undefined)			LD50 [3]: > 1000 mg/kg; inhibition in vivo at 30 mg/kg (Cavia porcellus [4]): < 20%
COc1ccccc1OCC1N(C(=O)C[S+](C)[O-])CC[S+]1[O-] (centres undefined)		> 1000 mg/kg	
O=C(O)[C@@H]1CSC(COc2ccccc2O)N1 (some centres undefined)		> 1000 mg/kg	inhibition in vivo at 30 mg/kg (Cavia porcellus [6]): < 20%
CC(=O)SCC(=O)N1CCSC1COc1ccccc1C (centres undefined)			LD50 [3]: > 1000 mg/kg; inhibition in vivo at 30 mg/kg (Cavia porcellus [4]): < 20%
COc1ccccc1OCC1SCCN1C(=O)Cn1ccnc1 (centres undefined)	50 mg/kg	966 mg/kg	

Structure (SMILES)	ED50 (Cavia porcellus [1])	LD50 [2]	also measured
COc1ccccc1OCC1SCCN1C(C)=O (centres undefined)	46 mg/kg	552 mg/kg	
CCCC(=O)CC(=O)N1CCSC1COc1ccccc1OC (centres undefined)	42 mg/kg		
COc1ccccc1OCC1SCCN1C(=O)C(C)(C)C (centres undefined)		> 1000 mg/kg	ED50 (Cavia porcellus [5]): 24 mg/kg
CCOC(=O)[C@@H]1CSC(COc2ccccc2OC)N1C(=O)CSC(C)=O (some centres undefined)			LD50 [3]: 672 mg/kg; inhibition in vivo at 30 mg/kg (Cavia porcellus [4]): < 20%
COc1ccccc1OCC1N(C(=O)CS(C)(=O)=O)CC[S+]1[O-] (centres undefined)		> 1000 mg/kg	
COc1ccccc1OCC1N(C(=O)CC(=O)O)CC[S+]1[O-] (centres undefined)	20 mg/kg	> 1000 mg/kg	
COc1ccccc1OCC1SCCN1C(=O)CC(C)=O (centres undefined)	30 mg/kg	> 1000 mg/kg	ED50 (Cavia porcellus [5]): 26 mg/kg
CCOC(=O)C(C)(C)C(=O)N1CCSC1COc1ccccc1OC (centres undefined)	61 mg/kg	> 1000 mg/kg	ED50 (Cavia porcellus [5]): 48 mg/kg
COc1ccccc1OCC1SCCN1C(=O)C(C)(C)C(=O)O (centres undefined)	34 mg/kg	> 1000 mg/kg	ED50 (Cavia porcellus [5]): 21 mg/kg
COc1ccccc1OCC1SCCN1C(=O)CC(=O)NCc1ccncc1.Cl (centres undefined)	23 mg/kg	707 mg/kg	ED50 (Cavia porcellus [5]): 13 mg/kg
Cl.O=C(O)c1ccc(OCC2SCCN2C(=O)Cn2ccnc2)cc1 (centres undefined)		> 1000 mg/kg	inhibition in vivo at 30 mg/kg (Cavia porcellus [6]): < 20%
COc1ccccc1SCC1SCCN1C(=O)CN1CCN(C)CC1 (centres undefined)			inhibition in vivo at 30 mg/kg (Cavia porcellus [6]): < 20%
COc1ccccc1OCC1SCCN1C(=O)CN1CCOCC1.Cl (centres undefined)		612 mg/kg	inhibition in vivo at 30 mg/kg (Cavia porcellus [6]): < 20%
COc1ccccc1OCC1SCCN1C(=O)CC(=O)N1CCN(Cc2ccccc2)CC1.Cl (centres undefined)	41 mg/kg	681 mg/kg	
COc1ccccc1OCC1SCCN1C(=O)CN1CCN(C)CC1.Cl.Cl (centres undefined)		818 mg/kg	inhibition in vivo at 30 mg/kg (Cavia porcellus [7]): < 20%
COc1ccccc1OCC1SCCN1C(=O)CN.Cl (centres undefined)	57 mg/kg	585 mg/kg	
COc1ccc2c3c1O[C@H]1[C@@H](O)C=C[C@H]4[C@@H](C2)N(C)CC[C@@]341.COc1ccc2c3c1O[C@H]1[C@@H](O)C=C[C@H]4[C@@H](C2)N(C)CC[C@@]341.O.O=P(O)(O)O.O=P(O)(O)O [CODEINE PHOSPHATE]			ED50 (Cavia porcellus [9]): 29 mg/kg; ED50 (Cavia porcellus [8]): 14 mg/kg
COc1ccc2c(c1)[C@]13CCCC[C@@H]1[C@H](C2)N(C)CC3 [DEXTROMETHORPHAN]			ED50 (Cavia porcellus [9]): 48 mg/kg; ED50 (Cavia porcellus [8]): 16 mg/kg
OCC(O)CN1CCN(c2ccccc2)CC1 (centres undefined) [DROPROPIZINE]	144 mg/kg		ED50 (Cavia porcellus [5]): 32 mg/kg
COc1ccccc1OCC1SCCN1C(=O)CSC(C)=O (centres undefined) [GUAISTEINE]			ED50 (Cavia porcellus [9]): 26 mg/kg; ED50 (Cavia porcellus [8]): 17 mg/kg; LD50 [3]: > 1000 mg/kg
CCOC(=O)CC(=O)N1CCSC1COc1ccccc1OC (centres undefined) [MOGUISTEINE]	21 mg/kg	> 1000 mg/kg	ED50 (Cavia porcellus [5]): 11 mg/kg
